According to ChEMBL document CHEMBL1772991, “Synthesis and structure-activity relationship of tricyclic carboxylic acids as novel anti-histamines” (Bioorg Med Chem, 2011):

Biological target: Histamine H1 receptor (Homo sapiens, UniProt P35367)
Experiment: Displacement of [3H]pyrilamine from human histamine H1 receptor expressed in CHO-K1 cells after 60 mins by scintillation counting
Assay type: cell-based
Settings: not given

Histamine H1 receptor, sequence (P35367 whole entry): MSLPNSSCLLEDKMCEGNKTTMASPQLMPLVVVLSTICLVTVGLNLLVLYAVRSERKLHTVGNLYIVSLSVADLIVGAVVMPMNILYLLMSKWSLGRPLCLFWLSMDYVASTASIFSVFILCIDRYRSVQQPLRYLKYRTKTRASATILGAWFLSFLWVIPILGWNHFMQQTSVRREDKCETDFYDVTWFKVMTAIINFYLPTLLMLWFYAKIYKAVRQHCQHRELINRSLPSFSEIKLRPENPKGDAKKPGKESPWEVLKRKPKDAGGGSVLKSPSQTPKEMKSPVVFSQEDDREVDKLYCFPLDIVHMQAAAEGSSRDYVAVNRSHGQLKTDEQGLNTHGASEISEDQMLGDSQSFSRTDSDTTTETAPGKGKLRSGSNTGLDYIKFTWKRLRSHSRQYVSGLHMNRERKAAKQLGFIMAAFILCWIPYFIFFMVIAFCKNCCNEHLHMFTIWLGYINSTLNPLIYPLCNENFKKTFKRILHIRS

Row | SMILES | IC50 [nM]
1 | Cn1c(N2CCCN(CCCN3c4ccccc4COc4ccc(C(C)(C)C(=O)O)cc43)CC2)cc(=O)n(C)c1=O | 150
2 | Cn1c(N2CCN(CCCN3c4ccccc4COc4ccc(C(=O)O)cc43)CC2)cc(=O)n(C)c1=O | 140
3 | Cn1c(N2CCCN(CC/C=C3/c4ccccc4CCc4ccc(C(=O)O)cc43)CC2)cc(=O)n(C)c1=O | 153
4 | Cn1c(N2CCCN(CCCN3c4cc(C(=O)O)ccc4COc4ccccc43)CC2)cc(=O)n(C)c1=O | 530
5 | Cn1c(N2CCN(CC/C=C3/c4ccccc4CCc4ccc(CC(=O)O)cc43)CC2)cc(=O)n(C)c1=O | 195
6 | Cn1c(N2CCN(CC/C=C3\c4ccccc4COc4ccc(CC(=O)O)cc43)CC2)cc(=O)n(C)c1=O | 540
7 | Cn1c(N2CCN(CCCN3c4ccccc4COc4ccc(CC(=O)O)cc43)CC2)cc(=O)n(C)c1=O | 255
8 | Cn1c(N2CCN(CC/C=C3/c4ccccc4COc4ccc(C(=O)O)cc43)CC2)cc(=O)n(C)c1=O | 325
9 | Cn1c(N2CCCN(CCCN3c4ccccc4CCc4ccc(C(C)(C)C(=O)O)cc43)CC2)cc(=O)n(C)c1=O | 75
10 | Cn1c(N2CCCN(CCCN3c4ccccc4COc4ccc(C(=O)O)cc43)CC2)cc(=O)n(C)c1=O | 41

Test system: not listed separately
Experiment: Permeability from apical to basolateral side of human Caco2 cells after 120 mins
Settings: Caco-2

Row | SMILES | Papp A→B at 2 h [×10⁻⁶ cm/s]
11 | Cn1c(N2CCCN(CCCN3c4ccccc4COc4ccc(C(C)(C)C(=O)O)cc43)CC2)cc(=O)n(C)c1=O | 4.6
12 | Cn1c(N2CCCN(CC/C=C3/c4ccccc4CCc4ccc(C(=O)O)cc43)CC2)cc(=O)n(C)c1=O | 6.9
13 | Cn1c(N2CCCN(CCCN3c4cc(C(=O)O)ccc4COc4ccccc43)CC2)cc(=O)n(C)c1=O | 1.6
14 | Cn1c(N2CCN(CC/C=C3/c4ccccc4CCc4ccc(CC(=O)O)cc43)CC2)cc(=O)n(C)c1=O | 14.7
15 | Cn1c(N2CCN(CC/C=C3\c4ccccc4COc4ccc(CC(=O)O)cc43)CC2)cc(=O)n(C)c1=O | 4.7
16 | Cn1c(N2CCN(CCCN3c4ccccc4COc4ccc(CC(=O)O)cc43)CC2)cc(=O)n(C)c1=O | 3
17 | Cn1c(N2CCCN(CCCN3c4ccccc4CCc4ccc(C(C)(C)C(=O)O)cc43)CC2)cc(=O)n(C)c1=O | 7
18 | Cn1c(N2CCCN(CCCN3c4ccccc4COc4ccc(C(=O)O)cc43)CC2)cc(=O)n(C)c1=O | 6.3

Test system: Mus musculus
Experiment: In vivo antihistaminic activity at histamine H1 receptor in ddY mouse assessed as inhibition of histamine-induced skin vascular permeability at 3 mg/kg, po administered 1 hr before histamine challenge by Evan's blue staining
Assay type: functional
Settings: not given
How it was run: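 Female ddY mice, 8 weeks old, dosed orally at 3 mg/kg as a suspension in 0.5% methylcellulose, 1 h before intradermal histamine ([…]) into back skin, following i.v. Evans blue. Mice sacrificed 30 min after histamine; dyed area measured. % inhibition, mean ± SE of six mice.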

Row | SMILES | inhibition in vivo at 3 mg/kg [%]
19 | Cn1c(N2CCCN(CCCN3c4ccccc4CCc4ccc(C(C)(C)C(=O)O)cc43)CC2)cc(=O)n(C)c1=O | 67
20 | Cn1c(N2CCCN(CCCN3c4ccccc4COc4ccc(C(=O)O)cc43)CC2)cc(=O)n(C)c1=O | 87

Test system: not listed separately
Experiment: Oral bioavailability in fasted rat at 10 mg/kg after 24 hrs
Assay type: ADME, organism-based
Settings: in vivo
How it was run: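 Fasted male rats (n = 3 per route). Dosing: 1 mg/kg i.v. in 5% glucose/0.1 N HCl (9:1), or 10 mg/kg p.o. as a 0.5% methylcellulose suspension. Jugular blood sampled up to 24 h (po: 15, 30 min, 1, 2, 4, 6, 24 h) and plasma stored at -70 °C. AUCs taken from plasma concentration–time courses. BA = (AUCpo/Dpo)/(AUCiv/Div) × 100.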

Row | SMILES | bioavailability [%]
21 | Cn1c(N2CCCN(CCCN3c4ccccc4CCc4ccc(C(C)(C)C(=O)O)cc43)CC2)cc(=O)n(C)c1=O | 14
22 | Cn1c(N2CCCN(CCCN3c4ccccc4COc4ccc(C(=O)O)cc43)CC2)cc(=O)n(C)c1=O | 23

Species: Mus musculus
Experiment: Ex vivo receptor occupancy of histamine H1 receptor in mouse brain at ED70 after 30 mins by scintillation counting
Assay type: functional
Settings: not given

Row | SMILES | Activity [%]
23 | Cn1c(N2CCN(CCCN3c4ccccc4COc4ccc(C(=O)O)cc43)CC2)cc(=O)n(C)c1=O | 20
